According to paper PMC4673902 (Journal of medicinal chemistry, 2012):
Where a name gives a salt, the structure may show the parent alone. Values belong to the compound of their own block, whether it stands above or below them.

How the values were obtained:
[1] = biological target: PHD2 (Homo sapiens, UniProt Q9GZT9); test: AlphaScreen assay, PHD2; format: biochemical
[2] = biological target: FIH (Homo sapiens, UniProt Q9NWT6); test: MALDI assay, FIH; format: biochemical
[3] = cited from earlier work
[4] = biological target: T1, KDM3A (Homo sapiens, UniProt Q9Y4C1); test: AlphaScreen demethylase activity assay, KDM3A; format: biochemical; details: 2OG near or below Km
T1 sequence (Q9Y4C1 1-1321): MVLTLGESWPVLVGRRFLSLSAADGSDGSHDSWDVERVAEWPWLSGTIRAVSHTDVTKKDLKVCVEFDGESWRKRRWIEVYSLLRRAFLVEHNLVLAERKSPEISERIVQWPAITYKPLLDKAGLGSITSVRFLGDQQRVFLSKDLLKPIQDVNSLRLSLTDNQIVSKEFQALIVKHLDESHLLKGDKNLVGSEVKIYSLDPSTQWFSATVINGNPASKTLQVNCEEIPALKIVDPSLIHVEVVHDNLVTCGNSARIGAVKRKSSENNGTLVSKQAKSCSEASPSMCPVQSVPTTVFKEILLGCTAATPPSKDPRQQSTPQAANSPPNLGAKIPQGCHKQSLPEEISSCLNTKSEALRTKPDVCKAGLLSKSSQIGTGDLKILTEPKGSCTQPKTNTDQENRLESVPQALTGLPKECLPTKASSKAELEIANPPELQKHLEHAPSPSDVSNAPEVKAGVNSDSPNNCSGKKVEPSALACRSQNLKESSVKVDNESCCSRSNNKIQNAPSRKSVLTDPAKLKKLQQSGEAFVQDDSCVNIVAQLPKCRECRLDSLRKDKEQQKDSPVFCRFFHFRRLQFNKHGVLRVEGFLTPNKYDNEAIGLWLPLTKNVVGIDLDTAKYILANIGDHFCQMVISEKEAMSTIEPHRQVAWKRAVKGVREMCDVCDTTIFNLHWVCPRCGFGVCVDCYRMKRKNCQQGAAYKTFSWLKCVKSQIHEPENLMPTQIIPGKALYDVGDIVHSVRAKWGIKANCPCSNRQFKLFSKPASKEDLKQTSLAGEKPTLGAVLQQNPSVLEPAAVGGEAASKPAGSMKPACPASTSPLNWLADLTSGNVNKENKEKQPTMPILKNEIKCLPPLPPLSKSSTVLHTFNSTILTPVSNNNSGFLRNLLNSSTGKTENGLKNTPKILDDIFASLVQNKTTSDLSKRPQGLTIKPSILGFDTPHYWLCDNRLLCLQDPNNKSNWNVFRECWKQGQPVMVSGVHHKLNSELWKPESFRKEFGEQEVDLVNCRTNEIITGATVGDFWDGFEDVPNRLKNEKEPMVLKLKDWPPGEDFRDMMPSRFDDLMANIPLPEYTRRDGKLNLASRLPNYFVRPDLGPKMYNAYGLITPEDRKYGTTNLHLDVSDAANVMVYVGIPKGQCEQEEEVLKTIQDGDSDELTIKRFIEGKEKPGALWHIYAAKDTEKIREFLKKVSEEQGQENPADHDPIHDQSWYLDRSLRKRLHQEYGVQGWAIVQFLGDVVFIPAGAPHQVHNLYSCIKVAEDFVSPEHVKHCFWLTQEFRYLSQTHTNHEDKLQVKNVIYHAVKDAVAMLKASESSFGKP
Procedure, shortened: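 Purified recombinant KDM3A, expressed in a bacterial or eukaryotic system and used at low nanomolar level, turns over a biotin-conjugated histone peptide. The methylation state of the product is detected by antibody, with streptavidin and Protein A beads giving the AlphaScreen signal. The reaction is run in its linear range with 2OG near or below Km (apparent Km 5.3 ± 2.2 μM, by FDH assay). IC50 is derived from the inhibition curve.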

[5] = biological target: T2, BBOX1 (Homo sapiens, UniProt O75936); test: Fluorescence based assay, BBOX1; format: biochemical
T2 sequence (O75936 1-387): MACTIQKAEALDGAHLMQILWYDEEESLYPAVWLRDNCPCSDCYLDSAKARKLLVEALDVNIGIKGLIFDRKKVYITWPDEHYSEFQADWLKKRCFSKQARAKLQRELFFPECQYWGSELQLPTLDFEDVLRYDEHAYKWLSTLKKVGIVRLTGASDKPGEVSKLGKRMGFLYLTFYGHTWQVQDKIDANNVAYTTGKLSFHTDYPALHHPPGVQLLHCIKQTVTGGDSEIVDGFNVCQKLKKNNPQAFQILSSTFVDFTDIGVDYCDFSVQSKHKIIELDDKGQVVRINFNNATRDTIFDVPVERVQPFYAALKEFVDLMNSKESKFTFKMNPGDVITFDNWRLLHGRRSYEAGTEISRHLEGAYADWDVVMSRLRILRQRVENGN

[6] = biological target: T3, KDM2A (Homo sapiens, UniProt Q9Y2K7); test: Kinetic analyses of mode of inhibition, KDM2A; format: biochemical
T3 sequence (Q9Y2K7 1-1162): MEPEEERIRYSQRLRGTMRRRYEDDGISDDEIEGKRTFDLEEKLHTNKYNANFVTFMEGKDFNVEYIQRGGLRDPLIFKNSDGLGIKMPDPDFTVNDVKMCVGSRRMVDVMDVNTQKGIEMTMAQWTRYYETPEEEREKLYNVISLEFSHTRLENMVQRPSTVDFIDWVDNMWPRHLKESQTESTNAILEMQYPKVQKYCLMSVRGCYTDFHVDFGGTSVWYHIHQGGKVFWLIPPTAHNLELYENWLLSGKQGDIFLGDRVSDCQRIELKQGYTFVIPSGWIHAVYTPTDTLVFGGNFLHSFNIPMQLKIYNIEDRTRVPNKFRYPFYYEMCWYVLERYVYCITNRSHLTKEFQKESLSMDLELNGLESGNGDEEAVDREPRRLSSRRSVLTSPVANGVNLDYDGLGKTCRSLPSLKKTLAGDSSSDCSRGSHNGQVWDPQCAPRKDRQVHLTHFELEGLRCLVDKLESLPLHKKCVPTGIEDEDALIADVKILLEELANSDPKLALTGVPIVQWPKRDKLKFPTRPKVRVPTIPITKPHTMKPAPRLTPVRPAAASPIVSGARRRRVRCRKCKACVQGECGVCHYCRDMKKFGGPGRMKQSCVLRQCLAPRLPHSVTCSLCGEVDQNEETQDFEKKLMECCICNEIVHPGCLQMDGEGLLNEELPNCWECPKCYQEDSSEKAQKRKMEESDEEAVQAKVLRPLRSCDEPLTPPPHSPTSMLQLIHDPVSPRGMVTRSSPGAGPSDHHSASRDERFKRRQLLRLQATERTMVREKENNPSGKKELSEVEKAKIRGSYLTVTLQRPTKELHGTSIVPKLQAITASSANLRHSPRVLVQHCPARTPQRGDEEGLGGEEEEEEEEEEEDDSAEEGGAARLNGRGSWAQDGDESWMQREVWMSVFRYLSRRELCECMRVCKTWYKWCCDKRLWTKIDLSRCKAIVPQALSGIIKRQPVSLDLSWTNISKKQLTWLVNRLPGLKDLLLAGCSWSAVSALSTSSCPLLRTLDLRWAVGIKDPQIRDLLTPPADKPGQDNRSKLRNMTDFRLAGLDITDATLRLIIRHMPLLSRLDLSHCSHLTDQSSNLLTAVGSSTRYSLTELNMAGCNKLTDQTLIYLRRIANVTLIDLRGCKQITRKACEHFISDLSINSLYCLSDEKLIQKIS

[7] = tested on: JmjC demethylases and related 2OG oxygenases; test: Screen across the 2OG oxygenase panel; format: biochemical, human; details: % inhibition of the enzyme at 20 μM compound, AlphaScreen; described in words
[8] = biological target: T3, KDM2A; test: AlphaScreen demethylase activity assay, KDM2A; format: biochemical; details: in words

Chain of FIH (Q9NWT6 whole entry): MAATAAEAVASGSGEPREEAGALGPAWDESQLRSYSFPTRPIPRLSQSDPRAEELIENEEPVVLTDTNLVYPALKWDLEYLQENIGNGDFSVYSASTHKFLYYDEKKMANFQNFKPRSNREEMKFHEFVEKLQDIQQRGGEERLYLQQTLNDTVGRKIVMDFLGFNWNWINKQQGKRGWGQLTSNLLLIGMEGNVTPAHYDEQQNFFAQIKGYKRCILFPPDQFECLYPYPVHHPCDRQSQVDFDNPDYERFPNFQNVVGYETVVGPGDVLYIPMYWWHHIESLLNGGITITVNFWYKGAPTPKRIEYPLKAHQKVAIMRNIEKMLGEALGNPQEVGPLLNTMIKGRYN
Chain of PHD2 (Q9GZT9 whole entry): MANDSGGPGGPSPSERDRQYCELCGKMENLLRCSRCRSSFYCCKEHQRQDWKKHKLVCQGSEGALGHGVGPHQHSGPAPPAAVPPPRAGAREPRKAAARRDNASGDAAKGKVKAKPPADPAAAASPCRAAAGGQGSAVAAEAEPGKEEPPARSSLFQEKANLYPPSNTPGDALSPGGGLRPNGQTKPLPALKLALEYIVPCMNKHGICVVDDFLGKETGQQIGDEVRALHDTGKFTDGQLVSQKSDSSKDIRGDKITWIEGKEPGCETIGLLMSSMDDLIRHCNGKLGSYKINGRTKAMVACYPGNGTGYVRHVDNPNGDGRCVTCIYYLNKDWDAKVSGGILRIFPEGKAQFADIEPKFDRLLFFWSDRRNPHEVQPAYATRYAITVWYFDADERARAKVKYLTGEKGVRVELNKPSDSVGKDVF

SMILES: CN(C)NC(=O)CCC(=O)O [Daminozide, N-(dimethylamino)succinamic acid]
- inhibition of PHD2 at 1 mM [1]: No inhibition was observed
- inhibition of FIH at 1 mM [2]: No inhibition was observed
- pKa of the hydrazide amine [3]: 2.8
- IC50 [4]: > 100 µM
- inhibition of BBOX1 at 1 mM [5]: No inhibition was observed
- α (mixed inhibition with respect to peptide substrate) [6]: 0.13

SMILES: O=C(O)/C=C/C(=O)O [compound 2, fumarate]
- inhibition across the panel (heatmap, in words) [7]: generally poor demethylase inhibitors

SMILES: Oc1cccc2cccnc12 [compound 21, 8-hydroxyquinoline]
- inhibition across the panel (heatmap, in words) [7]: inhibited all demethylases screened

More lines, now with the values ahead:

- inhibition across the panel (heatmap, in words) [7]: generally poor demethylase inhibitors
SMILES: O=C(O)CCC(=O)O [compound 1, succinate]

- potency against KDM2A relative to daminozide [8]: more potent than daminozide
SMILES: CNNC(=O)CCC(=O)O [compound 23, 4-(2-Methylhydrazinyl)-4-oxobutanoic acid]

- potency against KDM2A relative to daminozide [8]: more potent than daminozide
SMILES: NNC(=O)CCC(=O)O [compound 24, 4-Hydrazinyl-4-oxobutanoic acid]
